# Source: PubChem BioAssay (several laboratories)
# MsrA inhibitor: bovine MsrA inhibition; purified bovine MsrA, absorbance read-out; inhibition, % at 15.5 µM; 360,000 tested, 0.75% active;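 note: 0% = vehicle wells with enzyme and 100% = reference inhibitor wells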
# DAGLB inh: diacylglycerol lipase beta (human) inhibition; Q8NCG7; inhibition, % at 5.17 µM; AID 504411; 340,000 tested, 0.059% active; HEK293T DAGLB membrane lysate, EnzChek fluorogenic substrate; in the data active = inhibition above about 34%;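 note: 0% = enzyme with vehicle and 100% = wells lacking enzyme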
# Target sequence (Q8NCG7 whole entry, looked up): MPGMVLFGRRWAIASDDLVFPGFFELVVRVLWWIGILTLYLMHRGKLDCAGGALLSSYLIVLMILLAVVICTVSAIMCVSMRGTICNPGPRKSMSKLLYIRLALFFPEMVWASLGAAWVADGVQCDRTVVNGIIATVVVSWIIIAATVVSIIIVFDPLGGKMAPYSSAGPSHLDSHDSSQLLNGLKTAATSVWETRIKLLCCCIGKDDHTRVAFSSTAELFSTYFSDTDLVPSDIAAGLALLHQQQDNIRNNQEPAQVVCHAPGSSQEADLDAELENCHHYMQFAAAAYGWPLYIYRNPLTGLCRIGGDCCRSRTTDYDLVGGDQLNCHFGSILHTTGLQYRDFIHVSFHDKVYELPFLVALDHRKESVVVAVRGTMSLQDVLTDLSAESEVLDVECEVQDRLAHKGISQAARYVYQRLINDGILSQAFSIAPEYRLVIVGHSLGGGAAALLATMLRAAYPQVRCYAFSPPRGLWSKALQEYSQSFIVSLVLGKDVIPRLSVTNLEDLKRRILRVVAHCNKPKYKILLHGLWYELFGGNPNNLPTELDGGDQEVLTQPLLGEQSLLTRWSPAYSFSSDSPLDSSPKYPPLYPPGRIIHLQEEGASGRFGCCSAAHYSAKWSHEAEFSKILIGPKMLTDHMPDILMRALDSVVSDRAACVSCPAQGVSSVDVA
# beta cell repl: MIN6 beta-cell proliferation induction | MIN6 cells proliferation, ATPlite luminescence, 48 h; cells starved in 0.2% serum; 100% = growth in 10% serum | proliferation, % at 10 µM | 330,000 tested, 0.29% active | AID 2380;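 active = compounds whose signal lies at least 3.5 SD above the mean of all wells on their plate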;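 note: 0% = DMSO-treated cells in low-serum medium and 100% = 10% serum control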
# MsrA act: bovine methionine sulfoxide reductase A activation | purified bovine MsrA, absorbance read-out | activation, % at 10.6 µM | 360,000 tested, 0.3% active | AID 602163; in the data active = activation above about 7.5%;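 note: 0% = vehicle and 100% = reference activator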
# SKN-1 inh: C. elegans SKN-1 inhibition. AID 624304. C. elegans VP596 Pgst-4::GFP/RFP ratio, acrylamide-induced, 24 h. 360,000 tested, 0.49% active. inhibition, % at 21.8 µM;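 active = interference check ratio from 0.5 to 1.5 plus GFP to RFP signal ratio inhibition reaching or exceeding a fixed threshold, cut at about 30% in these data, passing the limit was not always enough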
# MT1-MMP act inh: inhibitors of human MT1-MMP activation | AID 651647 | 360,000 tested, 0.061% active | HT1080 RFP-PRO-GFP cells, GFP/RFP ratio fluorescence, overnight; percent of plate control window, DMSO zero | GFP/RFP ratio change, % at 20 µM;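 active = GFP/RFP ratio change of at least 30% with cell ATP level not reduced by more than half and red fluorescence within 50% of control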
#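 Test system: HT1080 cells expressing an RFP-PRO-GFP fluorescent reporter construct / Compound dosing: single-point 20 µM compound, 1% DMSO / Schedule: cells overnight before dosing, compound overnight, 37 °C, 5% CO2 / Evaluation: GFP/RFP fluorescence ratio / Control set: DMSO and RFP-L50D-GFP cell wells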
# MsrA inh confirm: confirmation of bovine MsrA inhibitors | shares compounds with MsrA inhibitor | 2,300 tested, 41% active | AID 651822 | purified bovine MsrA, absorbance read-out | inhibition, % at 15.5 µM;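 note: coupled to thioredoxin reductase with NADPH and selenocystamine and DMSO as substrate; 0% = vehicle only and 100% = full effect of reference inhibitor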
# Active calls of the source: *; nt = not tested or not shown. Hits are enriched below; roughly 1.8% of the tested compounds scored in any of these assays. Cut-off read from the data, not from the text of the source, unless noted: active = inhibition above about 4.5%; inactive = the rest.
SMILES,MsrA inhibitor,DAGLB inh,beta cell repl,MsrA act,SKN-1 inh,MT1-MMP act inh,MsrA inh confirm
C/C(CCC(=O)O)=N/Nc1ccc([N+](=O)[O-])cc1[N+](=O)[O-],13*,-1,-2,-7,2,7,9.8*
CCNc1nc(NCC)nc(N/N=C(\C)c2ccc(OC)cc2)n1,0,-2,2,-7,-9,7,nt
COc1ccc(/C=N/NC(=O)c2ccc(CSc3nncn3C)cc2)cc1OC,4.8*,1,1,-6,2,2,4
COc1ccc(OC)c(/C=N\NC(=O)c2ccc(=O)n(C)c2)c1,2,3,-2,-5,11,-1,nt
O=C1NC(=S)N/C1=C/c1cccn1-c1ccc([N+](=O)[O-])cc1,5.1*,2,2,-10,7,3,1
CCn1c(CSc2nnc(-c3cccnc3)n2-c2ccccc2C)nc2cc(C(=O)O)ccc21,nt,nt,-2,nt,nt,nt,nt
NC(N)=NC1=NC(=O)/C(=C/c2ccccc2-n2cccn2)S1,5.3*,3,1,-6,-4,2,2
COc1ccc2[nH]c(C(=O)N/N=C/c3ccccc3OC)cc2c1,5.8*,0,0,-5,8,-3,5.4*
O=C(CCN1C(=O)S/C(=C\c2ccccc2)C1=O)N1CCOCC1,5.7*,1,1,3,-3,-1,3
Cc1ccc2nc(SCC(=O)Nc3cccc(Cl)c3)nc(=O)n2c1,1,1,-2,-3,-17,3,nt
O=C(N1CCCCC1)N1CCN(C(=O)N(c2ccccc2)c2ccccc2)CC1,-1,0,-2,-1,4,-3,nt
CN(C)c1ccc(C(C(=O)NCC2CCCO2)N(Cc2ccco2)C(=O)c2snc(C(N)=O)c2N)cc1 (stereo not drawn),0,-1,7,-2,6,3,nt
O=C(CCN1C(=O)/C(=C\c2ccccc2)SC1=S)N1CCOCC1,0,0,9,0,6,0,nt
C[C@H]1CN([C@@H](C)CO)C(=O)c2cccc(NS(=O)(=O)c3ccc(Cl)cc3)c2O[C@@H]1CN(C)CC1CCCCC1,-1,1,-2,3,3,3,nt
Nc1c(Cl)ncnc1NCc1ccccc1,1,-1,-4,-3,5,2,nt
O=c1c2ccccc2ncn1-c1cccc(Cl)c1,0,1,2,-4,16,0,nt
Cc1cc(OC(C)C)c2c(-c3ccccc3)cc(=O)oc2c1,26*,-10,0,-6,21,-7,22*
N#CCC(=O)Nc1ccccc1C(=O)O,-1,-2,-2,-3,28,-2,nt
Cc1noc(C)c1NC(=O)N(C)C[C@@H]1OCc2cn(nn2)CCCC(=O)N([C@@H](C)CO)C[C@H]1C,-1,nt,nt,nt,nt,nt,nt
CCCc1c(C)nn(C(=O)/C(C#N)=N/Nc2ccccc2[N+](=O)[O-])c1C,10*,1,-1,-10,-14,0,6.9*
CCOC(=O)c1sc(N)c(C(N)=O)c1C,4.9*,nt,0,-4,16,-5,0
COCc1cc(C)nc(N/N=C/c2ccc(-c3ccc(Cl)cc3[N+](=O)[O-])o2)c1C#N,6.4*,4,nt,-4,5,1,2
Cc1nc(NC(=O)c2ccc(Br)s2)sc1C(=O)N(C)C,5.0*,1,-3,-13,19,2,2
COc1cc(Br)cc(/C=N/N(CCO)C2=NS(=O)(=O)c3ccccc32)c1OC,2,0,-2,-5,6,4,nt
COC(=O)[C@]12C[C@H](CC(=O)N3CCCCC3)C(=O)N(Cc3ccc4c(c3)OCO4)C1=C[C@H](COCc1ccccc1)O[C@@H]2C,0,nt,nt,nt,nt,nt,nt
SMILES,MsrA inhibitor,DAGLB inh,beta cell repl,MsrA act,SKN-1 inh,MT1-MMP act inh,MsrA inh confirm
CN(C)c1ccc(/C=C(\NC(=O)c2ccccc2)C(=O)N/N=C/c2ccc(C(=O)O)cc2)cc1,5.7*,2,-3,-4,13,1,5.4*
CN(N=Cc1ccc(N(C)C)cc1)C(=O)c1ccccc1N,5.3*,nt,nt,nt,nt,nt,3
Cc1ccc(C(=O)NC2CCCc3c2cnn3-c2ccc(F)cc2F)cn1 (stereo not drawn),-2,0,-7,-6,-6,4,nt
COc1cc2c(cc1OC)/C(=C/C(C)=O)OC2,6.9*,nt,nt,nt,2,1,4
O=C(NCCc1ccc(F)cc1)c1coc(=O)c(Br)c1,6.0*,-2,-5,3,-13,7,4.8*
O=C(CCN1C(=O)S/C(=C/c2ccccc2)C1=O)Nc1ccc(C(=O)O)c(O)c1,5.7*,4,-7,-6,4,0,2
NC(Cc1ccc(O)cc1)C(=O)NN=Cc1ccccc1Cl (stereo not drawn),1,nt,nt,nt,nt,nt,nt
O=C(O)/C=C/c1ccc(-c2cccc(C(F)(F)F)c2)o1,6.0*,2,0,-6,10,-3,4
Cc1ccn2c(C(=O)N/N=C\c3cccs3)c(C)nc2c1,7.4*,0,-1,-4,8,1,5.8*
COc1ccc2cc3cc(C(=O)NCc4ccco4)oc3nc2c1,4.8*,-2,-3,-3,16,6,2
CC(=O)c1ccc(N/N=C2/CCCNC2=O)cc1,7.4*,nt,-1,-8,-6,0,6.2*
CCc1c(-c2cccc(F)c2)ncn1CCc1ccccc1OC,0,nt,nt,nt,nt,nt,nt
Nc1nnc(CC(=O)N/N=C/c2ccc(-c3ccccc3)o2)s1,6.6*,1,3,-5,5,2,7.9*
COc1cccc(C2=CC(=O)CC(C)(C)C2)c1,0,-3,2,-1,2,-5,nt
c1ccc(Cc2ccc(OCCCNC3CCCC3)cc2)cc1,nt,nt,-6,nt,nt,nt,nt
Cc1ccc(-c2nnc(-c3cccnc3)o2)cc1,1,-5,-3,-6,1,-1,nt
O=C1NC(=S)N/C1=C/C=C/c1ccccc1,4.7*,2,-3,-4,15,1,3
O=S(Cc1ccc(Br)cc1)Cc1nnc(SCc2ccc(Br)cc2)n1-c1ccccc1 (stereo not drawn),0,-2,0,-8,-3,-4,nt
Nc1cc2c(cc1C(=O)c1cccc(Br)c1)OCCO2,0,0,-2,-1,2,2,nt
COC(=O)[C@]12C[C@H](CC(=O)NCC34CC5CC(CC(C5)C3)C4)C(=O)N(Cc3ccccc3)C1=C[C@H](C(C)C)O[C@@H]2C1CC1,0,nt,nt,nt,nt,nt,nt
CC(C)(OC(=O)c1ccc(C#N)cc1)c1cc2ccccc2c(=O)o1,0,-2,6,-1,-5,3,nt
CN(C)N=Nc1nc2c(c(=O)n(C)c(=O)n2C)n1CC1CO1 (stereo not drawn),7.4*,nt,1,-6,15,-18,5.9*
